Assay results: paper PMC4394042 (Cell reports, 2015)

Tests used:
[1] = tested on: Hh signaling in Sufu-/- MEFs; experiment: Gli1 and Ptc1 mRNA transcripts in Sufu-/- mouse embryonic fibroblasts; format: cell-based; conditions: 10 μM, normalized to GAPDH
[2] = tested on: Gli2FL nuclear accumulation; experiment: Western blot of nuclear full length Gli2 in SAG-stimulated NIH3T3 cells; format: cell-based; conditions: SAG 100 nM 1.5 h; Egm 10 μM, FSK 30 μM
How it was run: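 NIH3T3 cells were left unstimulated or stimulated with SAG (100 nM, 1.5 h), alone or with test compound (10 μM) or forskolin (30 μM), then fractionated. Full-length Gli2 was blotted in nuclear (Lamin-A/C control, n = 4) and whole-cell (α-tubulin control, n = 2) fractions. Output was the ratio of normalized nuclear to normalized whole-cell Gli2.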

[3] = tested on: Gli3FL to Gli3R processing; experiment: Western blot of Gli3 processing in SAG-stimulated C3H10T1/2 cells; format: cell-based; conditions: SAG 100 nM 24 h; Egm 10 μM, FSK 30 μM
How it was run: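 C3H10T1/2 cells were left unstimulated or stimulated with SAG (100 nM, 24 h), alone or with test compound (10 μM) or forskolin (30 μM). Whole-cell lysates were immunoblotted for full-length and repressor Gli3, with α-tubulin as loading control and infrared detection; n = 3.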

[4] = tested on: Hh signaling (Shh-Light2 cells); experiment: Gli-luciferase reporter in Shh-Light2 cells stimulated with Shh; format: cell-based, mouse; conditions: for Shh-responsive Gli-luciferase reporter activity: stimulated with Shh conditioned medium, significant starting at 1 μM
How it was run: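 Mouse Shh-Light2 Gli-responsive luciferase reporter cells were stimulated with Shh conditioned medium and then treated with increasing concentrations of test compound. Luciferase output was read as relative luciferase units (RLU), n = 4 per condition, reported as mean ± SEM with p-values.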

[5] = tested on: Hh-target gene Patched (Ptc)-1 expression; experiment: Whole-mount in situ hybridization for Ptc1 in zebrafish embryos; format: in vivo; conditions: 1 μM; 12 hpf and 48 hpf
[6] = tested on: Gli2-driven Gli-Luc activity; experiment: Gli-Luc activity in cells transiently overexpressing Gli2; format: cell-based; conditions: transient Gli2 overexpression
[7] = tested on: BMP (Bone Morphogenic Protein) signaling; experiment: BMP developmental signaling pathway test; format: cell-based
[8] = tested on: Hh signaling (Shh-Light2 cells); experiment: Gli-Luc reporter stimulated with Smo agonist purmorphamine; format: cell-based, mouse; conditions: purmorphamine 3 μM; significant starting at 0.5 μM
Smo = Smo (Homo sapiens, UniProt Q99835); format: binding; conditions: 5 nM BODIPY-cyclopamine; concentrations up to 10 μM
Sequence of Smo (Q99835 28-787): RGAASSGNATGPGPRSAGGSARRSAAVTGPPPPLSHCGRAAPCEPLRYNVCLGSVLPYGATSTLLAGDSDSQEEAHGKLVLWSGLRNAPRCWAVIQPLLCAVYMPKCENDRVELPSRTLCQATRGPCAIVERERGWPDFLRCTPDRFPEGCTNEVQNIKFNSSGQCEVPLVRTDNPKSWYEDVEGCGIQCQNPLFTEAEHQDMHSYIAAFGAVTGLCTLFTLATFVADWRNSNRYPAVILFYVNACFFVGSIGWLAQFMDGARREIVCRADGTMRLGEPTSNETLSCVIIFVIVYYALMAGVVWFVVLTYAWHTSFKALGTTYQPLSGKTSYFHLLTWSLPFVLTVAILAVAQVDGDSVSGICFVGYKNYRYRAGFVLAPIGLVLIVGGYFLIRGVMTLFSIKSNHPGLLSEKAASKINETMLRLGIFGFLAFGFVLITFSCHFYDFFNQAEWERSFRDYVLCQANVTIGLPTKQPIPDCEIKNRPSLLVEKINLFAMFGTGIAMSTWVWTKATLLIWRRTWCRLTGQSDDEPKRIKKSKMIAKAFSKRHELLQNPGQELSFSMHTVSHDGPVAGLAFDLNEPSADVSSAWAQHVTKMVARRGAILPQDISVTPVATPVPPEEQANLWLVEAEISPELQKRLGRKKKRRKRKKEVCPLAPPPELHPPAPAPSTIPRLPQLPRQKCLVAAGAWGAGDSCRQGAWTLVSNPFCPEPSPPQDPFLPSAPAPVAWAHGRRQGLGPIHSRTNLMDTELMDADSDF

[9] = tested on: Gli2 ciliary localization in MEFs; experiment: Gli2 trafficking to primary cilium in SAG-stimulated MEFs; format: cell-based, mouse; conditions: co-treatment SAG 20 nM and 5 μM compound
[10] = tested on: primary cilium of NIH3T3 cells; experiment: Cilium structure and IFT88 in NIH3T3 cells; format: cell-based
PKA [11] = experiment: Immunostaining of phospho-T197-PKA in NIH3T3 cells; format: cell-based; conditions: SAG 20 nM plus 5 μM compound
PKA [12] = experiment: Western blot of phospho-T197-PKA in NIH3T3 whole cell lysates; format: cell-based; conditions: SAG 20 nM plus 5 μM compound
How it was run: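 NIH3T3 cells were left unstimulated or treated with SAG (20 nM), with or without test compound (5 μM). Whole-cell lysates were immunoblotted for phospho-T197 PKA catalytic subunit, with α-tubulin as loading control.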

PDE super-family members = experiment: In vitro PDE activity screen across PDE super-family members; format: biochemical; conditions: 20 μM; PDE4D3 and three other members
PDE4D3 = PDE4D3 (Homo sapiens, UniProt Q08499); experiment: PDE dose-response assay, PDE4D3; format: biochemical
Sequence of PDE4D3 (Q08499 1-673 isoform Q08499-2): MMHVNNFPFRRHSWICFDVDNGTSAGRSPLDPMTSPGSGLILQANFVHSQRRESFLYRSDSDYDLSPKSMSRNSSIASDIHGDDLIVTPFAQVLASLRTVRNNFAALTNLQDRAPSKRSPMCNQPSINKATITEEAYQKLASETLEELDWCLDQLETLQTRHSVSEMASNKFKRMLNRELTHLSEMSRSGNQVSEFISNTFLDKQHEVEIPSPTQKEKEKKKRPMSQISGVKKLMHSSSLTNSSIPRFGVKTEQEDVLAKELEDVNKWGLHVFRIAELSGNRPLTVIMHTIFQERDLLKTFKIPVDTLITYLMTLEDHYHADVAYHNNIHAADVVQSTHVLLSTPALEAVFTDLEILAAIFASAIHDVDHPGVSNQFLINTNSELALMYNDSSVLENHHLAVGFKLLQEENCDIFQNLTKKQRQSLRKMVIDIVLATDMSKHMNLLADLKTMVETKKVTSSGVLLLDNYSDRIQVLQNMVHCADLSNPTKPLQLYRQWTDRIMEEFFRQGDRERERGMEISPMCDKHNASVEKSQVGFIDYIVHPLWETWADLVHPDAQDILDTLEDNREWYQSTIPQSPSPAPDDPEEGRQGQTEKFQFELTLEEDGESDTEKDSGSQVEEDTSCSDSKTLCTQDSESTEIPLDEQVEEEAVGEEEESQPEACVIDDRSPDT

PDE3A = PDE3A (Homo sapiens, UniProt Q14432); experiment: PDE dose-response assay, PDE3A; format: biochemical
Sequence of PDE3A (Q14432 whole entry, species assumed): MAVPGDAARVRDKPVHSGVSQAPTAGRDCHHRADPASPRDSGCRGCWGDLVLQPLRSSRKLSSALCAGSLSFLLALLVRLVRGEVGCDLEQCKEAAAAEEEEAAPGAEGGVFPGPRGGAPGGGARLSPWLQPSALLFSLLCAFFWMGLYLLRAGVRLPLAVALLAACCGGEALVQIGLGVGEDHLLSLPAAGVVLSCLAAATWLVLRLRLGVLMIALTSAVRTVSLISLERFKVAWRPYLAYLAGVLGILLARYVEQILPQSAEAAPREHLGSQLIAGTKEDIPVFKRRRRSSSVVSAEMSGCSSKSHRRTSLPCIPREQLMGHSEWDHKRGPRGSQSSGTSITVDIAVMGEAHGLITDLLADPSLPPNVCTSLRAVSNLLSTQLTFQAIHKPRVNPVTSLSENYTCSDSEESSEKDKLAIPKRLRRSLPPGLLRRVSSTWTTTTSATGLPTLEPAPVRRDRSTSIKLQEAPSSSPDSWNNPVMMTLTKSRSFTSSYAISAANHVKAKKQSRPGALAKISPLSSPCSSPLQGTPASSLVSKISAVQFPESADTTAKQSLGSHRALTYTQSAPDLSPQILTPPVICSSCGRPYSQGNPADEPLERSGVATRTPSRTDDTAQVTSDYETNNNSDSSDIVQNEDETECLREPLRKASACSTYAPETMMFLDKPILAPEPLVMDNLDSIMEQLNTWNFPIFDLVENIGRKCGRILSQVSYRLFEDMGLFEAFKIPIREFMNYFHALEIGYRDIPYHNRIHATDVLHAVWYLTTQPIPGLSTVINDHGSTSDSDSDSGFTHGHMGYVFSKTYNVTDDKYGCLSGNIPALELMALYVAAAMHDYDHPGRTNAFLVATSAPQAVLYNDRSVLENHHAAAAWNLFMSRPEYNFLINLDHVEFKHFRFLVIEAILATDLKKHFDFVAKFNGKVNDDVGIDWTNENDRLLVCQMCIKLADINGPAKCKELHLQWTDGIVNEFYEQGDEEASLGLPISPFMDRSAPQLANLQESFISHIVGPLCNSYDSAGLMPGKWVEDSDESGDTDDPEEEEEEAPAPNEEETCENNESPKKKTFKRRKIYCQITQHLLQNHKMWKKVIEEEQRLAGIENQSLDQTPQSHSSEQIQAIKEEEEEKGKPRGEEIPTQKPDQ

PDE10A2 = PDE10A2 (Homo sapiens, UniProt Q9Y233); experiment: PDE dose-response assay, PDE10A2; format: biochemical
Sequence of PDE10A2 (Q9Y233 267-1055, species assumed): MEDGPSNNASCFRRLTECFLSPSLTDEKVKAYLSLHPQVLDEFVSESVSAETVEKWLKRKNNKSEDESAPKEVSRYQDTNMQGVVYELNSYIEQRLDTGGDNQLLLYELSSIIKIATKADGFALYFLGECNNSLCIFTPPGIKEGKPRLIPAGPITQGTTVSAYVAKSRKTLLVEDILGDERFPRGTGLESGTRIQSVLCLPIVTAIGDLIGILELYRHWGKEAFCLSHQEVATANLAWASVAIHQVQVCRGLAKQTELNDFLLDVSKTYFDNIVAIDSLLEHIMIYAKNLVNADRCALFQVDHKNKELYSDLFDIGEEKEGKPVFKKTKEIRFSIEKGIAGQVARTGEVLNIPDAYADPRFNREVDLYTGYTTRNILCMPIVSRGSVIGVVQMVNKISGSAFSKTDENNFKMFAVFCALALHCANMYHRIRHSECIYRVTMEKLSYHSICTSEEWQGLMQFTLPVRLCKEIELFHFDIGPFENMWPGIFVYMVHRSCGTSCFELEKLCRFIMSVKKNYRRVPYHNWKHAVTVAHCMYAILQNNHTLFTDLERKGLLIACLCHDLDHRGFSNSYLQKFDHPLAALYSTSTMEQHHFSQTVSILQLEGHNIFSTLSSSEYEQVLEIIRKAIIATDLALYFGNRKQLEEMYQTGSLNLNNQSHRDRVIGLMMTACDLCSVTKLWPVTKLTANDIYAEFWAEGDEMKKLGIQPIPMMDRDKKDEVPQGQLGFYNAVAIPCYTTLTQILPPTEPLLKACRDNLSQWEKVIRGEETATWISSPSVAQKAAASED

PDE11A4 = PDE11A4 (Homo sapiens, UniProt Q9HCR9); experiment: PDE dose-response assay, PDE11A4; format: biochemical
Sequence of PDE11A4 (Q9HCR9 whole entry, species assumed): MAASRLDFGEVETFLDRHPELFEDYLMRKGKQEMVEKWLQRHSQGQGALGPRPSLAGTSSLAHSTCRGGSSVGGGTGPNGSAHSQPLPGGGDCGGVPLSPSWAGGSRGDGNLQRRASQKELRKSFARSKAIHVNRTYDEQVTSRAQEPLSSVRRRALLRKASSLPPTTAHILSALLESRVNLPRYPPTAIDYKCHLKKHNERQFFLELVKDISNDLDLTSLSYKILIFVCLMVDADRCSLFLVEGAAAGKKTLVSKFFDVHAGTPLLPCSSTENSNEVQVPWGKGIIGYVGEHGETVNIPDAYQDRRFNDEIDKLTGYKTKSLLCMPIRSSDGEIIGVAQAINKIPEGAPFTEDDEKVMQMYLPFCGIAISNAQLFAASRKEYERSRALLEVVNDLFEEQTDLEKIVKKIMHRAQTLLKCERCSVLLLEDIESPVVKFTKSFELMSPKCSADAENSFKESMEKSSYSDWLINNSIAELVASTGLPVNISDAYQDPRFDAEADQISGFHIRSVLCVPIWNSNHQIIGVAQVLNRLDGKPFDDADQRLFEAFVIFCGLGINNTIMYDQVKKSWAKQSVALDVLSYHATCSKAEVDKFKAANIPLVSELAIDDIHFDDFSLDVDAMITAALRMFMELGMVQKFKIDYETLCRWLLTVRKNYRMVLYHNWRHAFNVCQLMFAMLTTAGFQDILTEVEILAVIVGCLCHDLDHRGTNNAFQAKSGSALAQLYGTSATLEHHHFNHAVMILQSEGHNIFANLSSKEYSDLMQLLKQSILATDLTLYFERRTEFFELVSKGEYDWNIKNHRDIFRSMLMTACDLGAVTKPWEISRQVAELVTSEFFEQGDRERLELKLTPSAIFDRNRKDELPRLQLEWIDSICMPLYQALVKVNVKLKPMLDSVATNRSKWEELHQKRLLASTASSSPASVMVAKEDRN

442 kinases = experiment: Counter-screen, kinase panel
21 phosphatases = experiment: Counter-screen, phosphatase panel
[13] = tested on: PDE4D3-induced Hh signaling (Shh-Light2 cells); experiment: Hh reporter activity in Shh-Light2 cells transfected with PDE4D3; format: cell-based, mouse; conditions: 5 μM
How it was run: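 Hh reporter cells were transiently transfected with wild-type PDE4D3, dominant-negative PDE4D3 or empty pCS2 vector as control. Wild-type transfectants received 5 μM test compound. Reporter activity is reported as mean ± SEM and compared with vector control or untreated wild-type transfectants.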

CC1=C2C[C@H]3[C@@H](CC=C4C[C@@H](O)CC[C@@]43C)[C@@H]2CC[C@]12O[C@@H]1C[C@H](C)CN[C@H]1[C@H]2C [cyclopamine, reference compound]
Gli1 transcription level [1]: no inhibition
Ptc1 transcription level [1]: no inhibition

C=C[C@@]1(C)CC(=O)[C@]2(O)[C@@]3(C)[C@@H](O)CCC(C)(C)[C@@H]3[C@H](O)[C@H](OC(C)=O)[C@@]2(C)O1 [forskolin, reference compound]
nuclear accumulation of Gli2FL [2]: inhibited
Gli3R formation [3]: restored Gli3R formation

COc1ccc(C2CNC(=O)C2)cc1OC1CCCC1 (stereo not drawn) [rolipram]
potency in Gli-Luc reporter assay relative to eggmanone ([4]; stimulated with Shh): lower potency than eggmanone
Shh-responsive Gli-luciferase reporter activity [4]: did reduce Hh signaling levels

C=C(C)Cn1c(SCC(=O)c2cccs2)nc2sc3c(c2c1=O)CCCC3 [eggmanone, 3-(2-methylallyl)-2-((2-oxo-2-(thiophen-2-yl)ethyl)thio)-5,6,7,8-tetrahydrobenzo[4,5]thieno[2,3-d]pyrimidine-4(3H)-one]
Ptc1 expression in adaxial cells, pectoral fin fields and somites [5]: abrogation of the Hh-target gene Patched (Ptc)-1 expression
Shh-responsive Gli-luciferase reporter activity [4]: inhibited Hh-inducible Gli-responsive luciferase (Gli-Luc) activity in a dose-dependent manner
Gli-Luc activity in cells overexpressing Gli2 [6]: retained Gli-Luc activity
effect on BMP signaling [7]: not perturbed
purmorphamine-induced Gli-Luc reporter activity [8]: inhibited purmorphamine-induced (3 μM) Gli-Luc reporter activity in a dose-dependent manner
competition for Smo binding with BODIPY-cyclopamine (Smo): failed to compete
Gli1 transcription level [1]: significantly reduced
Ptc1 transcription level [1]: significantly reduced
Gli2 localization to primary cilium [9]: properly localized to the proximal tip of the cilium
ciliary transport protein IFT88 [10]: remained intact
cilium structure (Arl13b staining) [10]: unaffected
nuclear accumulation of Gli2FL [2]: inhibited
Gli3R formation [3]: restored Gli3R formation
phospho-T197-PKA at base of primary cilium / basal body (PKA [11]): significant increase in PKA activity at the base of the primary cilium
p-PKA levels in whole cell lysates (PKA [12]): no significant increase
inhibition of PDE activity (PDE super-family members): ≥ 50%
IC50 (PDE4D3): 0.072 µM
selectivity for PDE4D3 over other PDEs (PDE4D3; versus PDE3A, PDE10A2, PDE11A4): 40- to 50 fold
IC50 (PDE3A): 3 µM
IC50 (PDE10A2): 3.05 µM
IC50 (PDE11A4): 4.08 µM
inhibition of kinases in panel (442 kinases): ≤ 50%
inhibition of phosphatases in panel (21 phosphatases): ≤ 50%
Hh reporter activity induced by wild type PDE4D3 overexpression [13]: abolished
